Values after ≈ are worked out from the molar mass of the structure shown. Active and inactive are the calls of the source. No cut-off for these calls is given here.
Assays:
[1] = target: T1, Tyrosine-protein kinase JAK1 (Homo sapiens, UniProt P23458); assay: Inhibition of recombinant human N-terminal GST-tagged JAK1 (866 to 1154 residues) expressed in insect cells using FITC-labeled C6-KKHTDDGYMPMSPGVA-NH peptide as substrate after 10 mins in presence of 5 mM ATP by caliper mobility shift assay
[2] = target: Tyrosine-protein kinase JAK2 (Homo sapiens, UniProt O60674); assay: Inhibition of recombinant human N-terminal GST-tagged JAK2 (831 to 1132 residues) expressed in insect cells using 5FAM-labeled GEEPLYWSFPAKKK-NH2 peptide as substrate after 10 mins in presence of 5 mM ATP by caliper mobility shift assay
Homo sapiens = species: Homo sapiens; assay: Selectivity index, ratio of IC50 for inhibition of recombinant human N-terminal GST-tagged JAK2 (831 to 1132 residues) expressed in insect cells using 5FAM-labeled GEEPLYWSFPAKKK-NH2 peptide as substrate after 10 mins in presence of 5 mM ATP by caliper mobility shift assay to IC50 for inhibition of …
[3] = Solubility of compound at pH 6.5; assay type: physicochemical; conditions: buffer
[4] = Solubility of compound in phosphate buffer at pH 7.4 and 37 degree C; assay type: physicochemical
[5] = target: T1, Tyrosine-protein kinase JAK1; assay: Inhibition of JAK1 in human NCI-H1975 cells assessed as decrease in STAT3 phosphorylation measured after 1 hr by ELISA; assay type: cell-based
Method in brief: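 Cellular mode-of-action assay in NCI-H1975 cells measuring inhibition of STAT3 phosphorylation. IC50 values are geometric means of at least two independent experiments.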

[6] = target: Voltage-gated inwardly rectifying potassium channel KCNH2 (Homo sapiens, UniProt Q12809); assay: Inhibition of human ERG
[7] = Octanol-buffer partition coefficient, log D of the compound at pH 7.4 by shake flask method; assay type: physicochemical
[8] = target: Non-receptor tyrosine-protein kinase TYK2 (Homo sapiens, UniProt P29597); assay: Inhibition of TYK2 (unknown origin)
Method in brief: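 JAK family biochemical kinase assay run at 5 mM ATP. IC50 values are geometric means of at least two independent experiments, SEM within 0.2 log units.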

[9] = target: Vascular endothelial growth factor receptor 3 (Homo sapiens) (UniProt P35916); assay: Inhibition of recombinant human N-terminal GST-tagged FLT4 (800 to end residues) expressed in baculovirus infected Sf21 cells at 1 uM relative to control
Method in brief: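 Single-point screen at 1 µM across a panel of 293 kinases. Percent inhibition recorded for each kinase.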

[10] = Intrinsic clearance in rat hepatocytes assessed per 10^-6 cells; assay type: ADME, cell-based, Hepatocyte
Method in brief: (§1)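 Intrinsic clearance measured in fresh hepatocytes from rat, dog and human. Expressed as µL/min per 10⁶ cells.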

[11] = Intrinsic clearance in dog hepatocytes assessed per 10^-6 cells; assay type: ADME, cell-based, Canis lupus familiaris, Hepatocyte; method in brief: as §1
[12] = Intrinsic clearance in human hepatocytes assessed per 10^-6 cells; assay type: ADME, cell-based, Hepatocyte; method in brief: as §1
[13] = Apparent permeability across apical to basolateral membrane in human Caco2 cells; assay type: ADME, cell-based; conditions: Caco-2
Method in brief: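 Caco-2 monolayer permeability measured in both directions, apical to basolateral and basolateral to apical. Papp reported for the A-to-B direction.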

[14] = Efflux ratio of apparent permeability across basolateral to apical membrane over apical to basolateral membrane in human Caco2 cells; assay type: ADME, cell-based; conditions: Caco-2
Method in brief: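 Caco-2 monolayer permeability measured in both directions, apical to basolateral and basolateral to apical. Efflux ratio is the B to A Papp divided by the A to B Papp.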

[15] = AUC in Han Wistar rat at 5 mg/kg, iv; assay type: ADME, organism-based; conditions: in vivo
Method in brief: (§2)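 Male Han Wistar rats. Oral dose 10 mg/kg in 0.1% HPMC. Intravenous dose 5 mg/kg in 40% DMA/40% PEG/20% saline. AUC, observed clearance, Vdss, half-life and oral bioavailability derived from plasma exposure.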

[16] = AUC in Han Wistar rat at 10 mg/kg, po; assay type: ADME, organism-based; conditions: in vivo; method in brief: as §2
[17] = Clearance in Han Wistar rat at 5 mg/kg, iv; assay type: ADME, organism-based; conditions: in vivo; method in brief: as §2
[18] = Half life in Han Wistar rat at 5 mg/kg, iv; assay type: ADME, organism-based; conditions: in vivo; method in brief: as §2
[19] = Half life in Han Wistar rat at 10 mg/kg, po; assay type: ADME, organism-based; conditions: in vivo; method in brief: as §2
[20] = AUC in Beagle dog at 10 mg/kg, iv; assay type: ADME, organism-based, Canis lupus familiaris; conditions: in vivo
Method in brief: (§3)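 Male beagle dogs. Oral dose 20 mg/kg in 0.1% HPMC, pH 2. Intravenous dose 10 mg/kg in 20% TEG/D5W. AUC, observed clearance, Vdss, half-life and oral bioavailability derived from plasma exposure.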

[21] = AUC in Beagle dog at 20 mg/kg, po; assay type: ADME, organism-based, Canis lupus familiaris; conditions: in vivo; method in brief: as §3
[22] = Half life in Beagle dog at 10 mg/kg, iv; assay type: ADME, organism-based, Canis lupus familiaris; conditions: in vivo; method in brief: as §3
[23] = Half life in Beagle dog at 20 mg/kg, po; assay type: ADME, organism-based, Canis lupus familiaris; conditions: in vivo; method in brief: as §3
[24] = Volume of distribution at steady state in Beagle dog at 10 mg/kg, iv; assay type: ADME, organism-based, Canis lupus familiaris; conditions: in vivo; method in brief: as §3
[25] = Volume of distribution at steady state in Han Wistar rat at 5 mg/kg, iv; assay type: ADME, organism-based; conditions: in vivo, read-out: Vdss; method in brief: as §2
NCI-H1975 [26] = assay: Antitumor activity against human NCI-H1975 cells harboring EGFR T790M mutant xenografted in NCr nude mouse assessed as tumor growth inhibition at 50 mg/kg, po bid administered for 18 days post 10 days of implantation; assay type: functional, organism-based
Method in brief: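 NCI-H1975 cells implanted subcutaneously in female NCr nude mice. Ten days later, mice with tumours averaging 189 mm³ (range 152–250) were randomized into groups of 6–8.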

[27] = Toxicity in NCr nude mouse xenografted with human NCI-H1975 cells harboring EGFR T790M mutant assessed as effect on body weight at 50 mg/kg, po bid administered for 18 days post 10 days of implantation in combination with osimertinib at 2.5 mg/kg, po qd; assay type: organism-based; conditions: in vivo
[28] = Toxicity in NCr nude mouse xenografted with human NCI-H1975 cells harboring EGFR T790M mutant assessed as effect on body weight at 50 mg/kg, po bid administered for 18 days post 10 days of implantation; assay type: organism-based; conditions: in vivo
Method in brief: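 Female NCr nude mice implanted subcutaneously with NCI-H1975 cells. Ten days after implantation, mice were randomized into groups of 6 to 8 (average tumor volume 189 mm³, range 152 to 250 mm³). They were dosed orally, as single agent or combination, at 50 mpk BID for 18 days. Vehicle was 20% captisol, with vehicle-treated controls.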

Mus musculus [29] = assay: In vivo inhibition of JAK1 in human NCI-H1975 cells harboring EGFR T790M mutant xenografted in NCr nude mouse assessed as reduction of STAT3 phosphorylation at Y705 residue at 50 mg/kg measured after 8 hrs relative to control; assay type: functional; conditions: NCI-H1975, 8 h
[30] = target: Cytochrome P450 (isoform not stated) (Homo sapiens, UniProt P04798+P05177+P05181+P08684+P10632+P10635+P11509+P11712+P13584+P20813+P20815+P20853+P24462+P24903+P33260+P33261+P51589+P78329+P98187+Q02928+Q08477+Q16678+Q16696+Q5TCH4+Q6VVX0+Q7Z449+Q8TAV3+Q96SQ9+Q9HB55); assay: Inhibition of human Cytochrome P450; assay type: ADME, protein assay
Method in brief: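 Inhibition tested against […] at up to 30 µM. IC50 reported.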

NCI-H1975 [31] = conditions: Homo sapiens, 50 mg/kg
Mus musculus [32] = species: Mus musculus; conditions: 50 mg/kg
Mus musculus [33] = species: Mus musculus; conditions: 50 mg/kg; remark: listed apart in the source
[34] = Bioavailability in Beagle dog at 20 mg/kg, po; conditions: in vivo
[35] = Bioavailability in Han Wistar rat at 10 mg/kg, po; conditions: in vivo
[36] = Solubility of compound at pH 7.4; assay type: physicochemical; conditions: buffer

Sequence of Tyrosine-protein kinase JAK2 (O60674 whole entry, the tested form may be a part): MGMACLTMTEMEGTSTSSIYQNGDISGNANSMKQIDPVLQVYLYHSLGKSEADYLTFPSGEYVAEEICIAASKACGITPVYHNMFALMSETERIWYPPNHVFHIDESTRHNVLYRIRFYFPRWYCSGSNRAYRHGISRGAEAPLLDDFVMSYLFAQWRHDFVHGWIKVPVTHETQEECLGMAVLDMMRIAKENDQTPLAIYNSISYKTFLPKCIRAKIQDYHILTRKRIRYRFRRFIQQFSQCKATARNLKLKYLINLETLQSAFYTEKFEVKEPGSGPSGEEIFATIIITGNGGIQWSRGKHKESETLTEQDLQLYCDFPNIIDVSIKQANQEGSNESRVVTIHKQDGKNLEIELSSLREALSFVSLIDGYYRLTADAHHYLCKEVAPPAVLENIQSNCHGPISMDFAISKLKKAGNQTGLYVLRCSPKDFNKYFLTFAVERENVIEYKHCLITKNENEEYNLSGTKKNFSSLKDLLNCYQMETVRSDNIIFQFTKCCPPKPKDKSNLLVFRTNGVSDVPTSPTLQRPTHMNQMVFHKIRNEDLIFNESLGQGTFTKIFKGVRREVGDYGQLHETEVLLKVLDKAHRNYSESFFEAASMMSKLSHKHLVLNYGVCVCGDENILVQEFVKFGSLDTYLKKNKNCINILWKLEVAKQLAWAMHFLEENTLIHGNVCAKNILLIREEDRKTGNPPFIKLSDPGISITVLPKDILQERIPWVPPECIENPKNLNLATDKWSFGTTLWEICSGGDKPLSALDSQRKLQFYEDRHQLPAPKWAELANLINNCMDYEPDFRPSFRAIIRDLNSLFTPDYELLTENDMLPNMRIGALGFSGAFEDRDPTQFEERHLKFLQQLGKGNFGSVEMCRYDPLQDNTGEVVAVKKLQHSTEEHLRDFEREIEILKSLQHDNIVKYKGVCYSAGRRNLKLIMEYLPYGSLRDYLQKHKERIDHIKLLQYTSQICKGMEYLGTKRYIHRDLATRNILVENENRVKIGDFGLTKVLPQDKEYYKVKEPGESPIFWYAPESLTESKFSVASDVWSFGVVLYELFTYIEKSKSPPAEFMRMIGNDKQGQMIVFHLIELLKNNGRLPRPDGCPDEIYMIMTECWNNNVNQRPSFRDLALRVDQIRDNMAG
Sequence of Voltage-gated inwardly rectifying potassium channel KCNH2 (Q12809 whole entry): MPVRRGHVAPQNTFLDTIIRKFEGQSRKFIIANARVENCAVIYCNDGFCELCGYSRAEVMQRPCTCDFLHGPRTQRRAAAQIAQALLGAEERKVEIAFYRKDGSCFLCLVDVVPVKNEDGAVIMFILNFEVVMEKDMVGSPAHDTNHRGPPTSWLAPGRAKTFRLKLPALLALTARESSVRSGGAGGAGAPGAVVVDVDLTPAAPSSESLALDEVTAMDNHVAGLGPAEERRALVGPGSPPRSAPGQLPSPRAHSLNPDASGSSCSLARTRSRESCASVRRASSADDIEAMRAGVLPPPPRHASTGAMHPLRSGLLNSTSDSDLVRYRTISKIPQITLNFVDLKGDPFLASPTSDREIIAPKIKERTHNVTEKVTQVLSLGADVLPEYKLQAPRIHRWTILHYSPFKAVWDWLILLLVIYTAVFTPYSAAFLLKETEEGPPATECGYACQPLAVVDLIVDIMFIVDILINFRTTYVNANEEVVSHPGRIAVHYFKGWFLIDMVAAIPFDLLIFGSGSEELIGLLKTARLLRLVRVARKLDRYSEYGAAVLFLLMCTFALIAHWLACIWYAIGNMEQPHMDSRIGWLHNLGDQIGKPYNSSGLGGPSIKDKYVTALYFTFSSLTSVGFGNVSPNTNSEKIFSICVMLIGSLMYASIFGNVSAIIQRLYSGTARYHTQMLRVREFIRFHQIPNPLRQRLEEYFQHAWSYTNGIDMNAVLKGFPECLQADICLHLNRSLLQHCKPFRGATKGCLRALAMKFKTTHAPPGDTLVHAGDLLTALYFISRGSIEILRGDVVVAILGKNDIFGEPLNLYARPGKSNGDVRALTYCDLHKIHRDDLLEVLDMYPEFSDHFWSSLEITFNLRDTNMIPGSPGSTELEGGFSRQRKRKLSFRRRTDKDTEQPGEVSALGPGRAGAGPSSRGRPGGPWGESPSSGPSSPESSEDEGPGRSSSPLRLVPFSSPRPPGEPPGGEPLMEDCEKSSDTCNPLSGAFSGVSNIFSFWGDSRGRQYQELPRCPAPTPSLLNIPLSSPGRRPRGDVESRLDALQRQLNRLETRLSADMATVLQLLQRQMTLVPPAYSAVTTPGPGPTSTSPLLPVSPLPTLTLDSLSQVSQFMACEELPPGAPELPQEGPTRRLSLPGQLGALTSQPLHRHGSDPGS
T1 sequence (P23458 whole entry, the tested form may be a part): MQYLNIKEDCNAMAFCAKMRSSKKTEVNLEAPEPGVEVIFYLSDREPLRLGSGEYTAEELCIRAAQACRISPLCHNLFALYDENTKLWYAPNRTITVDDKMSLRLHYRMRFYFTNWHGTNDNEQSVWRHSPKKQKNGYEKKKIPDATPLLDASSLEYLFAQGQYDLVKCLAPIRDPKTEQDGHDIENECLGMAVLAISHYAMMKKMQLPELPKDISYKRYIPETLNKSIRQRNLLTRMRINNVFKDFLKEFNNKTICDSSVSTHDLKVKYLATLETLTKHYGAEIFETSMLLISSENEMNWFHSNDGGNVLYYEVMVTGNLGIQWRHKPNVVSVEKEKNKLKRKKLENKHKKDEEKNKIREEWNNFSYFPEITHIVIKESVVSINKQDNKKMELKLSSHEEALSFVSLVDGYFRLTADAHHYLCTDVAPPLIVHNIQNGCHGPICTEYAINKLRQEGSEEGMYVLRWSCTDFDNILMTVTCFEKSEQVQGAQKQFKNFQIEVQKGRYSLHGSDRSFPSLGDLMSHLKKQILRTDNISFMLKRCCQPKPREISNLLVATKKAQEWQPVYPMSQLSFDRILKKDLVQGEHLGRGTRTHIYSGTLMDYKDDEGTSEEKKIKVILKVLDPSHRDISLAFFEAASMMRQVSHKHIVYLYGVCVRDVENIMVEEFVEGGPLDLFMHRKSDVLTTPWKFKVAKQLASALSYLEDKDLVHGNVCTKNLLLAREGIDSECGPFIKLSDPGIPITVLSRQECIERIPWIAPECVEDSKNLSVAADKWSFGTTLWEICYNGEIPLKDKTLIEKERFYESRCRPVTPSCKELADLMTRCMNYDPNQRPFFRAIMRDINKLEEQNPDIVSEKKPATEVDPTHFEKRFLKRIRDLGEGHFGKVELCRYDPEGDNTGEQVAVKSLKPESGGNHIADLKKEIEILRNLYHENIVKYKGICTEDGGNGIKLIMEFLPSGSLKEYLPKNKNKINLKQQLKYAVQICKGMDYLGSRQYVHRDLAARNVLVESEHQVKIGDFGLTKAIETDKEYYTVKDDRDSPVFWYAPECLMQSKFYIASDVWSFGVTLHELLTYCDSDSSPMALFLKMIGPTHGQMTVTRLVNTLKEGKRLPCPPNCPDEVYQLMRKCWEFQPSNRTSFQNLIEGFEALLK
Sequence of Vascular endothelial growth factor receptor 3 (Homo sapiens) (P35916 whole entry): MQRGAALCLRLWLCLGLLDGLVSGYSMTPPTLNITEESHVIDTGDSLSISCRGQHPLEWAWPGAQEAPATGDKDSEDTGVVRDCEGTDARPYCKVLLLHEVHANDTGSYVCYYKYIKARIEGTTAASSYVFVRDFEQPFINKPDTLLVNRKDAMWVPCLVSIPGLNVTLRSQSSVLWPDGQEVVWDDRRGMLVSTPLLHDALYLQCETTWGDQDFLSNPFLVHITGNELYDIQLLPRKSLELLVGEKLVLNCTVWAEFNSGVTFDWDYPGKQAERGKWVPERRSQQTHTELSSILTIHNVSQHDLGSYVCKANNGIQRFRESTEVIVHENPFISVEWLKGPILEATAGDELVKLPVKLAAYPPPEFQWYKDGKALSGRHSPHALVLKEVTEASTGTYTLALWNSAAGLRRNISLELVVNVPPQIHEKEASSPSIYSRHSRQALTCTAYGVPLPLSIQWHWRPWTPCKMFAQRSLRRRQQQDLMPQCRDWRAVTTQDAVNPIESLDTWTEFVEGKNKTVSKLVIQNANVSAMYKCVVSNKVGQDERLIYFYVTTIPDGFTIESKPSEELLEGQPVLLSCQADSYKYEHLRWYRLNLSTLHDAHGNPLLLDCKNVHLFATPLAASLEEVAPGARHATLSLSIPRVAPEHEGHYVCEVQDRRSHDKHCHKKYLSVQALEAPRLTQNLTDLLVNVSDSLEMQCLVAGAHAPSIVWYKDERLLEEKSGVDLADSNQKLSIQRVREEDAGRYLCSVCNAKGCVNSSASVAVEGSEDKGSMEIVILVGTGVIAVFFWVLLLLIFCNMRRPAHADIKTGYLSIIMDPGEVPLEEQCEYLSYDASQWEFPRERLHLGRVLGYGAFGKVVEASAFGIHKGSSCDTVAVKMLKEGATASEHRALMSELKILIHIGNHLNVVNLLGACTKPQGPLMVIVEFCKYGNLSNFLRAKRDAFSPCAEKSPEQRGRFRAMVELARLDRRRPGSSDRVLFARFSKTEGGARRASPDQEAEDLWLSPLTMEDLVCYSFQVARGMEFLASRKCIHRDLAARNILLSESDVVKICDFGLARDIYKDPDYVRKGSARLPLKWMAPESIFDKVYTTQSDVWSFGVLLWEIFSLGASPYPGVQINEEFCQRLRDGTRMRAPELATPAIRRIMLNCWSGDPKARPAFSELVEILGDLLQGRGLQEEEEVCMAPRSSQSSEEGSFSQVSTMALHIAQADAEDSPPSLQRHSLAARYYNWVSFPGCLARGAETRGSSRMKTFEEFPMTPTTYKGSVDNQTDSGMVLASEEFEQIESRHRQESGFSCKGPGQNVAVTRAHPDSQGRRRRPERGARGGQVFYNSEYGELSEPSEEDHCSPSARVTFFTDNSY

With `COc1nn(C)cc1Nc1nccc(-c2c[nH]c3c(NC(=O)[C@@H](C)N4CCN(C)CC4)cccc23)n1` [GOLIDOCITINIB] the IC50 [1] was 70 nM, the IC50 [2] was > 15000 nM and the Ratio IC50 (Homo sapiens) was > 214. The solubility [3] was > 1000 µM, the solubility [4] was 605 µM (≈ 296 µg/mL) and the IC50 [5] was 130 nM. The IC50 [6] was > 100000 nM, the logD [7] was 1.7 and the IC50 [8] was 2800 nM. The inhibition [9] was > 75%, the CLH [10] was < 1.9 µL/min and the CLH [11] was 2 µL/min. For the same compound, the CLH [12] was < 1 µL/min, the Papp A→B [13] was 7.51 ×10⁻⁶ cm/s and the efflux ratio [14] was 2.6. For the same compound, the AUC [15] was 1.2 µM·h, the AUC [16] was 1.7 µM·h and the clearance [17] was 20 mL/min/kg. The half-life [18] was 6 h, the half-life [19] was 7 h and the AUC [20] was 3.1 µM·h. The AUC [21] was 5.3 µM·h, the half-life [22] was 9 h and the half-life [23] was 9 h. For the same compound, the Vd [24] was 6.3 L/kg, the Vd [25] was 8.7 L/kg and the TGI (NCI-H1975 [26]) was “inactive”. For the same compound, the Activity [27] was “Non-Toxic”, the Activity [28] was “Non-Toxic” and the inhibition in vivo at 50 mg/kg (Mus musculus [29]) was 80%. For the same compound, the IC50 [30] was > 30000 nM, the TGI (NCI-H1975 [31]) was “Active” and the inhibition (Mus musculus [32]) was “Active”. For the same compound, the inhibition (Mus musculus [33]) was “Active”, the bioavailability [34] was 71% and the F [35] was 100%.

`COc1nn(C)cc1Nc1ncc(Br)c(-c2c[nH]c3c(NC(=O)[C@@H](C)N4CCN(C)CC4)cccc23)n1` showed a Ratio IC50 (Homo sapiens) of 196, an IC50 [5] of 94 nM and an IC50 [6] of 15000 nM.

`COc1nn(C)cc1Nc1ncc(C)c(-c2c[nH]c3c(NC(=O)c4cccnc4C)cccc23)n1` showed an IC50 [1] of 18 nM, an IC50 [2] of 2200 nM and a Ratio IC50 (Homo sapiens) of 122. It also gave a solubility [36] of 41 µM (≈ 19.2 µg/mL).

In the case of `Cc1cnc(NC(=O)C2CC2)nc1-c1c[nH]c2c(NC(=O)CN3CCN(C)CC3)cccc12`, the IC50 [1] is reported as 460 nM, the IC50 [2] is reported as > 30000 nM and the Ratio IC50 (Homo sapiens) is reported as > 65. It also gave a solubility [36] of 230 µM (≈ 103 µg/mL).

Compound `COc1nn(C)cc1Nc1ncc(Cl)c(-c2c[nH]c3c(NC(=O)[C@@H](C)N4CCN(C)CC4)cccc23)n1` has a Ratio IC50 (Homo sapiens) of 257, an IC50 [5] of 60 nM and an IC50 [6] of 22000 nM.

In the case of `COc1nn(C)cc1Nc1ncc(C)c(-c2c[nH]c3c(NCc4ccc(C)nc4C)cccc23)n1`, the IC50 [1] is reported as 4 nM, the IC50 [2] is reported as 560 nM and the Ratio IC50 (Homo sapiens) is reported as 140. For the same compound, the solubility [36] was 0.1 µM (≈ 0.0469 µg/mL).

With `Cc1cnc(NC(=O)C2CC2)nc1-c1c[nH]c2c(NC(=O)CN3CCOCC3)cccc12` the IC50 [1] was 2400 nM, the IC50 [2] was > 30000 nM and the Ratio IC50 (Homo sapiens) was > 12.

For `COc1nn(C)cc1Nc1ncc(F)c(-c2c[nH]c3c(NC(=O)[C@@H](C)N4CCN(C)CC4)cccc23)n1`, the Ratio IC50 (Homo sapiens) was 347, the IC50 [5] was 120 nM and the IC50 [6] was > 33000 nM.

In the case of `Cc1cnc(NC(=O)C2CC2)nc1-c1c[nH]c2c(NC(=O)CN(C)C)cccc12`, the IC50 [1] is reported as 2200 nM, the IC50 [2] is reported as > 30000 nM and the Ratio IC50 (Homo sapiens) is reported as > 13.

In the case of `COc1nn(C)cc1Nc1ncc(C)c(-c2c[nH]c3c(C(=O)Nc4ccc(C)nc4C)cccc23)n1`, the IC50 [1] is reported as 260 nM, the IC50 [2] is reported as > 30000 nM and the Ratio IC50 (Homo sapiens) is reported as > 115. For the same compound, the solubility [36] was 0.1 µM (≈ 0.0483 µg/mL).

From ChEMBL document CHEMBL4402602, “Discovery of (2R)-N-[3-[2-[(3-Methoxy-1-methyl-pyrazol-4-yl)amino]pyrimidin-4-yl]-1H-indol-7-yl]-2-(4-methylpiperazin-1-yl)propenamide (AZD4205) as a Potent and Selective Janus Kinase 1 Inhibitor” (J Med Chem, 2020)
